Assay outcomes deposited in PubChem by Broad Institute.
PglD DTNB – C. jejuni PglD acetyltransferase inhibitors, primary screen, biochemical, DTNB colorimetric, single point. purified PglD enzyme, DTNB colorimetric CoA detection. inhibition, % at 12.5 µM. 360,000 tested, 0.098% active. AID 602405, 2012; in the data active = inhibition above about 16%, passing the limit was not always enough
CAL PDZ FP-1 – untagged CAL PDZ binding inhibitors, primary screen, biochemical, fluorescence polarization, HTS; Golgi-associated PDZ and coiled-coil motif-containing protein (Homo sapiens), Q9HD26; purified CAL PDZ, TMR-peptide fluorescence polarization, 1 h; inhibition, % at 24.9 µM; 300,000 tested, 0.92% active;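 active = mean inhibition of at least 30% with at least half of replicates also reaching 30%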;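 also: 0% = DMSO neutral control and 100% = excess unlabeled competitor peptide PRC23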
Cneo AK release – Cryptococcus neoformans cell lysis inducers, primary screen, AK release luminescence, single concentration | C. neoformans lysis, adenylate kinase release luminescence, 4 h; normalised: neutral wells 0, clomiphene wells 100 | lysis activity, % at 15 µM | 360,000 tested, 0.2% active | AID 651654, 2012;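 active = mean lysis activity across replicates of at least 80%, whatever share of replicates individually reach that level; inactive = mean lysis activity below 80%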
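Assay system: Cryptococcus neoformans yeast cells / Dosing: single-point compound dose / Timing: 4 h at 37 °C static, read 1 h later / Measured by: luminescence of released adenylate kinase using an AK detection reagent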
miR-122 sensor – miR-122 Renilla sensor signal increase in Huh7, primary screen, miR-122 inhibitor project, cell-based, single point, plate reader | Huh7 miR-122 Renilla luciferase sensor, 48 h; neutral wells = 0, positive control = 100 | activation (reporter increase), % at 12.5 µM | 340,000 tested, 0.3% active | AID 602342, 2012;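 active = mean replicate activation score at least 90 and every replicate individually at or above 90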;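 also: higher luciferase means less miR-122 activity so hits act as miR-122 inhibitors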
CAL PDZ FP-2 – CAL PDZ peptide-binding inhibitors, primary screen, biochemical, fluorescence polarization, Cer-tagged CAL PDZ, HTS; 330,000 tested, 0.02% active; inhibition, % at 20 µM; AID 504414, 2011; purified CAL PDZ, TMR-peptide fluorescence polarization, 1 h;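 active = highest replicate inhibition of at least 40%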;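 also: plate controls were DMSO neutral control wells for no effect and unlabeled competitor peptide control wells for full effect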
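material = purified tagged CAL PDZ domain construct (CerCALP) | compound dosing = 20 µM, one dose | times = 1 h at RT | measured by = fluorescence polarization from S- and P-plane intensities, G-factor corrected | read-out = inhibition from polarization loss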
* hit, by the source's call; ? = inconclusive; / = no result shown; [ ] = dose if it differs, or a comment. Shown are actives, neighbours in structure and some others; about 1.1% of the full set was active somewhere.

SMILES | PglD DTNB | CAL PDZ FP-1 | Cneo AK release | miR-122 sensor | CAL PDZ FP-2
C[C@H](CO)N1C[C@H](C)[C@H](CN(C)CC2CCCCC2)Oc2ccc(NC(=O)Nc3ccc4c(c3)OCO4)cc2C1=O | 0 | / | 83* | 59[16.7 µM] | /
COc1cccc(NC(=O)c2ccccc2Br)c1 | -8 | / | -4 | 3 | -1
O=C(C[C@@H]1CC[C@@H](NC(=O)CN2CCOCC2)[C@@H](CO)O1)NC1CCCCC1 | 0 | / | -5 | / | /
CCC(=O)N(C)C[C@@H]1Oc2cc(-c3cccc(F)c3)ccc2S(=O)(=O)N([C@@H](C)CO)C[C@@H]1C | 1 | / | -3 | 15[16.7 µM] | /
Cc1ccc(-c2nnn(CC(=O)N(Cc3ccc(F)cc3)C(C(=O)NC3CCCC3)c3ccncc3)n2)o1 (stereo unspecified) | 0 | 6 | 0 | -5 | -2
O=S(=O)(NCCc1ccccc1)c1ccc(F)cc1Br | -2 | -6 | 0 | ? | 0
CN(C)CCN(C(=O)c1cccs1)c1nc2cc3c(cc2s1)OCCO3 | -1 | 41* | 2 | -6 | 0
O=S(=O)(c1ccc(-n2cnnn2)cc1)N1CCN(c2ccccc2F)CC1 | 2 | -1 | 0 | -11 | -3
CCN(CC)S(=O)(=O)c1ccc(N2CC(C(=O)NCCc3ccc(Cl)cc3)CC2=O)cc1 (stereo unspecified) | -2 | -4 | 2 | 61 | 0
CCN1CCN(C(=O)CN2C(=O)COc3ccc(C)cc32)CC1 | 5 | -13 | 3 | / | -6
O=C(CC[C@H]1O[C@@H](n2ccc(=O)[nH]c2=O)[C@H](O)[C@@H]1O)NCc1ccccc1 | -3 | / | -2 | 0 | /
CO[C@@H]1CN(C)C(=O)c2ccc(NS(C)(=O)=O)cc2OC[C@@H](C)N(C(=O)C2CCOCC2)C[C@H]1C | 18* | / | 49 | -4[16.7 µM] | /
C[C@H](CO)N1C[C@H](C)[C@H](CN(C)CC2CCCCC2)Oc2c(NS(C)(=O)=O)cccc2C1=O | -3 | / | 91* | -2[16.7 µM] | /
C[C@@H]1CN([C@@H](C)CO)S(=O)(=O)c2ccc(C#CC(C)(C)O)cc2O[C@H]1CN(C)C(=O)C1CC1 | / | / | / | -4[16.7 µM] | /
Fc1cccc(CCN2C(=S)NC[C@@H]2Cc2ccccc2)c1 | -2 | -4 | 142* | / | -1
O=C(NCCCn1ccnc1)c1cc(-c2ccncc2)nc2ccccc12 | -3 | -5 | 11 | 3 | 0
Cc1ccnc(NC(c2cccnc2)c2ccc3cccnc3c2O)c1 (stereo unspecified) | / | -1 | / | -1 | -3
Cc1cc(Cn2nnc3ccccc32)c(O)c(C(C)(C)C)c1 | 2 | 3 | -1 | 134* | 0
Cc1cc2ccccc2n1CCNCc1c(C(=O)N2CCOCC2)nc2ccccn12 | -4 | 82* | -1 | -16 | 0
COc1ccc(NC(=O)N(C)C[C@@H]2OCCCC[C@@H](C)Oc3ccc(NC(=O)Nc4ccc5c(c4)OCO5)cc3C(=O)N([C@@H](C)CO)C[C@H]2C)cc1 | 0 | / | 88* | 0[16.7 µM] | /
O=C(c1ccc(Cl)cc1)N1CCC(N2CCC(C(=O)N3CCOCC3)CC2)CC1 | 2 | -3 | 4 | 1 | -2
CC(C)Cc1nc2oc3c(NCC(C)O)ncnc3c2c2c1CCCC2 (stereo unspecified) | -6 | 43* | 3 | 8 | -2
Cc1[nH]nc(NCCO)c1[N+](=O)[O-] | -6 | 31* | 3 | -2 | 5
O=C(c1ccc(F)cc1)N1C[C@H]2[C@@H](c3ccccc31)[C@@H](CO)N2C(=O)c1ccc(F)cc1 | 3 | / | 9 | 364*[16.7 µM] | /
C[C@@H]1CN([C@@H](C)CO)C(=O)c2cccc(NC(=O)c3ccc(-c4nccs4)cc3)c2O[C@@H]1CN(C)Cc1ccc(C(=O)Nc2ccccc2N)cc1 | 6 | / | 4 | 213*[16.7 µM] | /
SMILES | PglD DTNB | CAL PDZ FP-1 | Cneo AK release | miR-122 sensor | CAL PDZ FP-2
CN(C(=O)c1cc2ccccc2oc1=O)C1(C)CCS(=O)(=O)C1 (stereo unspecified) | / | 47* | / | 3 | -1
COc1ccc(OC)c(S(=O)(=O)N2CCNCC2)c1 | 3 | 1 | 1 | 172* | 0
C[C@@H]1CN([C@H](C)CO)C(=O)c2cc(NS(=O)(=O)c3ccc(Cl)cc3)ccc2O[C@H]1CN(C)S(=O)(=O)c1ccc(F)cc1 | 1 | / | 101* | 20[16.7 µM] | /
COc1cc(/C=C2/CCC/C(=C\c3cc(O)c(OC)c(Cl)c3)C2=O)cc(Cl)c1O | 5 | -4 | -1 | 113* | -1
CO[C@@H](CN(C)Cc1nccs1)[C@H](C)CN([C@H](C)CO)S(=O)(=O)c1ccc(C)cc1 | 0 | / | 3 | / | /
COc1cc(-c2nnc(SCC(=O)O)n2-c2ccccc2)cc(OC)c1OC | -1 | 69* | 2 | -1 | /
O=C(C[C@@H]1C[C@@H]2c3cc(NC(=O)C4CCC4)ccc3O[C@@H]2[C@H](CO)O1)NCc1cccc(F)c1 | 7 | / | 86* | 31[16.7 µM] | /
Cc1cccc(NC(=O)CCS(=O)(=O)c2ccccc2)c1 | / | 62* | / | / | -3
C[C@@H]1CN([C@H](C)CO)C(=O)c2cccc(NC(=O)c3ccncc3)c2O[C@H]1CN(C)C(=O)NC1CCCCC1 | 0 | / | -2 | 3[16.7 µM] | /
Cc1cc(C(O)c2ncc(-c3ccccc3F)[nH]2)ccc1F (stereo unspecified) | -2 | / | 1 | 136* | /
C[C@H]1CN([C@@H](C)CO)C(=O)c2c(c3ccccc3n2C)-c2ccccc2CO[C@H]1CN(C)C(=O)[C@H]1CCCN1C | -3 | / | -3 | / | /
COC(=O)[C@H]1[C@H](CO)[C@H]2Cn3c(cccc3=O)[C@H]2N1CC1CCOCC1 | 2 | / | -2 | / | /
CCOC(=O)c1ccc(S(=O)(=O)N2CCNCC2)cc1 | -5 | / | 1 | 2 | -1
C[C@H](CO)N1C[C@H](C)[C@@H](CN(C)S(=O)(=O)c2cn(C)cn2)Oc2c(cccc2N(C)C)C1=O | -3 | / | 1 | 9[16.7 µM] | /
CNC[C@@H]1OCCCC[C@@H](C)Oc2ccc(NS(=O)(=O)c3ccc(Cl)cc3)cc2C(=O)N([C@H](C)CO)C[C@H]1C | -2 | / | 100* | 32[16.7 µM] | /
O=C(NCc1ccc(Cl)cc1)c1ccc(CNc2c(N3CCOCC3)c(=O)c2=O)cc1 | -2 | 69* | 0 | 15 | -1
CCOC(=O)CCC(=O)NCc1ccc2[nH]c(C)cc2c1 | 1 | 3 | 3 | -5 | 2
CCC(=O)Nc1ccc2c(c1)C(=O)N(C)C[C@@H](OC)[C@H](C)CN(Cc1cccnc1)[C@H](C)CO2 | 2 | / | -2 | -2[16.7 µM] | /
CCOc1ccc(N2C(=O)Nc3ccccc3C2(O)C(=O)NCc2ccc(C)cc2)cc1 (stereo unspecified) | / | 4 | / | / | 0
CC(OC(=O)c1cc(S(=O)(=O)N2CCOCC2)ccc1Br)C(=O)N1CCOCC1 (stereo unspecified) | 2 | 43* | 1 | -14 | -1
COc1ccc(NS(=O)(=O)c2cc(Br)cc3c2N(C(C)=O)CC3)cc1 | 3 | -3 | -1 | 189* | -5
O=C(C[C@@H]1CC[C@H](NC(=O)C2CCC2)[C@@H](CO)O1)NCC1CC1 | -2 | / | -10 | -6[16.7 µM] | /
